Measurements pooled from the literature.
Protocols differ between the studies behind these lines.
Target: MAP/microtubule affinity-regulating kinase 3 (MARK3, Homo sapiens, UniProt P27448)

O=c1[nH]c2ccccc2n1C1CCN(Cc2ccc(-c3[nH]c4cc5ncnc5cc4nc3-c3ccccc3)cc2)CC1 has a remaining signal of 103% (cell-free assay; 0.5 µM).
Cn1cncc1[C@](O)(COc1ccc(C#N)cc1-c1ccc(OC(F)(F)F)cc1)c1ccc(C#N)cc1 gave a remaining binding of 100% (cell-free assay; competition with immobilised ligand; 1 µM).
With COc1cc(Nc2ncc(F)c(Nc3ccc4c(n3)NC(=O)C(C)(C)O4)n2)cc(OC)c1OC the inhibition was 63% (binding; competition with immobilised ligand; 10 µM).
For Cn1cc(-c2cc(F)cc(N3CCn4c(cc5c4CCCC5)C3=O)c2CO)cc(Nc2ccc(N3CCN(C4COC4)CC3)cn2)c1=O, the inhibition was 6% (enzyme activity; inhibitor; 0.1 µM).
CC(C)(C)c1cc(C=C(C#N)C#N)cc(Br)c1O has a remaining activity of 105% (enzyme activity; inhibitor; 0.5 µM).
COc1ncccc1-c1cnn2ccc(N3CCN(C(=O)OC(C)C)CC3)nc12 has a remaining binding of 96% (binding; competition with immobilised ligand; 1 µM).
For Cc1nn(C)cc1-c1nc2c(N3CCN(Cc4ccc(Cl)cc4)CC3)c(Cl)cnc2[nH]1, the remaining binding was 45% (binding; competition with immobilised ligand; 1 µM).
The remaining binding of Nc1ncc(-c2nc(N3CCOCC3)nc(N3CCOCC3)n2)c(C(F)F)n1 is reported as 100% (binding; competition with immobilised ligand; 10 µM).
